Test results: ChEMBL document CHEMBL1221230, “Inhibition of eukaryotic translation elongation by cycloheximide and lactimidomycin” (Nat Chem Biol, 2010)
The source made the active and inactive calls. The rule behind the calls is not given here.

What was measured:
[1] = target: T1, Elongation factor 1-alpha 1 (Homo sapiens) (UniProt P68104); test: Inhibition of eEF1A-mediated tRNA binding to ternary complex at 200 uM after 10 mins by filtration binding assay
T1 sequence (whole entry): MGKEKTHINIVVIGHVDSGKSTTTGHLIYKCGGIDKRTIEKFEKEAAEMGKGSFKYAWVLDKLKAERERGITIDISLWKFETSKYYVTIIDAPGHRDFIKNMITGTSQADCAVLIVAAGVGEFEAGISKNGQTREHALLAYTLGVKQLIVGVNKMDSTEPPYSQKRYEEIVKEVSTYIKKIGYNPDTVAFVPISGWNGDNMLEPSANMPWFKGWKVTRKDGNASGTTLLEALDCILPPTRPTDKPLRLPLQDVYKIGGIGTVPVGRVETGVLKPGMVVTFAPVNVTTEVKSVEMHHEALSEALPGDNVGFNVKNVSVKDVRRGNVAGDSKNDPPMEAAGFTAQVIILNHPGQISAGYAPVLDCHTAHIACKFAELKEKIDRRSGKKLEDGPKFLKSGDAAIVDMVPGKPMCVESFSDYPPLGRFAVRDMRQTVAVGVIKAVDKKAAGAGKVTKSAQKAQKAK
How it was run: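 Ribosomes (89 pmol) in 20 mM HEPES pH 7.4, 100 mM KCl, 10 mM MgCl₂, 1 mM DTT with 200 ng poly(U), 2.2 μg eEF1A, 150 μM GDPNP and 200 μM compound, before 10 pmol [¹⁴C]Phe-tRNA^Phe added; 10 min at 37°C; nitrocellulose filtration, scintillation counting.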

[2] = system: Saccharomyces cerevisiae; test: Antimicrobial activity against Saccharomyces cerevisiae J47alpha; type: functional, organism-based
How it was run: (§1)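 Four isogenic S. cerevisiae strain pairs, each differing only by presence or absence of cyh2, exposed to varying compound concentrations; growth read by optical density; IC50 derived per strain, resistance as ratio between paired strains.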

[3] = organism: Oryctolagus cuniculus; test: Inhibition of translational activity in rabbit reticulocyte assessed as occurrence of ribosomal arrest at start codon at 200 uM by toeprinting assay; type: functional
How it was run: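 Labelled rabbit β-globin mRNA incubated in rabbit reticulocyte lysate with inhibitor; mixture centrifuged through sucrose gradient, 80S fractions taken to isolate stalled ribosomes; primer extended by AMV reverse transcriptase toward stalled ribosome to map arrest site.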

[4] = target: Elongation factor 2 (Homo sapiens) (UniProt P13639); test: Inhibition of eEF2-mediated tRNA translocation assessed as inhibition of polyphenylalanine synthesis at 200 uM after 10 mins by scintillation counting
[5] = system: MDA-MB-231; test: Antiproliferative activity against human MDA-MB-231 cells assessed as incorporation of [3H]thymidine in nuclear DNA at 2.5 uM after 24 hrs by scintillation counting; type: functional, cell-based
How it was run: (§2)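 Each of three tumour cell lines incubated with compound at 2.5 μM for 24 h, then [³H]thymidine added to monitor DNA synthesis; initial proliferation screen.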

[6] = Inhibition of elF4A-mediated renilla luciferase translational activity at 200 to 2000 nM in presence of HCV IRES element
[7] = system: HEK-293T; test: Effect on polyribosome profiling in human HEK293T cells assessed as accumulation of 80S ribosomes at 50 uM after 30 mins by spectrophotometry; type: functional, cell-based
How it was run: (§3)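 HEK 293T cells treated 30 min with compound, then lysed; lysates centrifuged through 15–45% sucrose gradient to give polysome profiles.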

[8] = system: MCF-10A; test: Anticancer activity against human MCF10A cells after 24 hrs by [3H]thymidine incorporation assay; type: functional, cell-based
[9] = system: Saccharomyces cerevisiae; test: Fold resistance, ratio of IC50 Saccharomyces cerevisiae J407alpha expressing ribosomal protein cyh2 and harboring mutation in rpl28 to IC50 for Saccharomyces cerevisiae J47alpha; type: functional; how it was run: as §1
[10] = system: Saccharomyces cerevisiae; test: Antimicrobial activity against Saccharomyces cerevisiae J407alpha expressing ribosomal protein cyh2 and harboring mutation in rpl28; type: functional, organism-based; how it was run: as §1
[11] = system: MCF7; test: Anticancer activity against human MCF7 cells after 24 hrs by [3H]thymidine incorporation assay; type: functional, cell-based
[12] = system: Saccharomyces cerevisiae; test: Antimicrobial activity against Saccharomyces cerevisiae BY724 expressing ribosomal protein cyh2 and harboring mutation in rpl28; type: functional, organism-based; how it was run: as §1
[13] = system: HeLa; test: Inhibition of protein synthesis in human HeLa cells assessed as [35S]cysteine/methionine utilization after 2 hrs by scintillation spectroscopy; type: functional, cell-based
How it was run: (§4)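 HeLa cells incubated 2 h with varying compound concentrations plus [³⁵S]cysteine/methionine (translation) or [³H]uridine (transcription). Protein synthesis: scintillation counting of TCA-precipitated protein on PVDF membrane. Transcription: scintillation counting of nucleic acids bound to GF/C glass fibre filter.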

[14] = Inhibition of elF4A-mediated renilla luciferase translational activity at 0.02 to 5 uM in presence of CrPV IRES element
[15] = Effect on peptidyl transfer assessed as [35S]methionyl-puromycin formation by TLC
[16] = system: Saccharomyces cerevisiae; test: Antimicrobial activity against Saccharomyces cerevisiae JB281; type: functional, organism-based; how it was run: as §1
[17] = Inhibition of [32P]deacetylated phe-tRNA binding to 60S ribosome E-site by footprinting assay
[18] = system: Saccharomyces cerevisiae; test: Antimicrobial activity against Saccharomyces cerevisiae JB503; type: functional, organism-based; how it was run: as §1
[19] = system: BT-474; test: Anticancer activity against human BT474 cells after 24 hrs by [3H]thymidine incorporation assay; type: functional, cell-based
[20] = system: Saccharomyces cerevisiae; test: Antimicrobial activity against Saccharomyces cerevisiae BY108; type: functional, organism-based; how it was run: as §1
[21] = system: Hs-578T; test: Anticancer activity against human Hs 578T cells after 24 hrs by [3H]thymidine incorporation assay; type: functional, cell-based
[22] = system: Saccharomyces cerevisiae; test: Fold resistance, ratio of IC50 for Saccharomyces cerevisiae BY686 expressing ribosomal protein cyh2 and harboring mutation in rpl28 to IC50 Saccharomyces cerevisiae JB503; type: functional; how it was run: as §1
[23] = system: MDA-MB-231; test: Antitumor activity against human MDA-MB-231 cells xenografted in nude mouse assessed as inhibition of tumor growth at 0.6 mg/kg, sc qd for 1 month administered post tumor implantation; type: functional, organism-based; set-up: dose 0.6 mg/kg
How it was run: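 Two million MDA-MB-231 cells injected subcutaneously into female nude mice; once tumours palpable, compound 0.6 mg/kg or solvent given daily for one month; tumour growth followed.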

[24] = Inhibition of elF4A-mediated renilla luciferase translational activity at 0.02 to 5 uM in presence of EMCV IRES element
[25] = system: HCC1395; test: Anticancer activity against human HCC1395 cells after 24 hrs by [3H]thymidine incorporation assay; type: functional, cell-based
[26] = system: MDA-MB-231; test: Anticancer activity against human MDA-MB-231 cells after 24 hrs by [3H]thymidine incorporation assay; type: functional, cell-based
[27] = system: HCC1937; test: Anticancer activity against human HCC1937 cells after 24 hrs by [3H]thymidine incorporation assay; type: functional, cell-based
[28] = system: Jurkat; test: Antiproliferative activity against human Jurkat cells assessed as incorporation of [3H]thymidine in nuclear DNA at 2.5 uM after 24 hrs by scintillation counting; type: functional, cell-based; how it was run: as §2
[29] = system: HeLa; test: Inhibition of transcriptional activity in human HeLa cells assessed as [3H]uridine utilization after 2 hrs by scintillation counting; type: functional, cell-based; how it was run: as §4
[30] = system: Saccharomyces cerevisiae; test: Fold resistance, ratio of IC50 for Saccharomyces cerevisiae BY724 expressing ribosomal protein cyh2 and harboring mutation in rpl28 to IC50 for Saccharomyces cerevisiae BY108; type: functional; how it was run: as §1
[31] = system: HEK-293T; test: Effect on polyribosome profiling in human HEK293T cells assessed as depletion of polysomes at 50 uM after 30 mins by spectrophotometry; type: functional, cell-based; how it was run: as §3

SMILES: C/C(=C\[C@H](C)C(=O)C[C@H](O)CC1CC(=O)NC(=O)C1)[C@@H]1OC(=O)/C=C/CC/C=C/C=C\[C@@H]1C [LACTIMIDOMYCIN]
- inhibition [1]: inactive
- IC50 [2]: 4.6 nM
- inhibition [3]: Active
- inhibition [4]: Active
- Activity [5]: inactive
- inhibition [6]: Active
- Activity [7]: Active
- Activity [8]: Active
- Ratio IC50 [9]: 241
- IC50 [10]: 1110 nM
- Activity [11]: Active
- IC50 [12]: 6.53 µM
- IC50 [13]: 37.8 nM
- inhibition [13]: Dose-dependent effect
- inhibition [14]: Active
- Activity [15]: inactive
- IC50 [16]: 59 nM
- inhibition [17]: Active
- IC50 [18]: 58 nM
- Activity [19]: Active
- IC50 [20]: 488 nM
- Activity [21]: Active
- Ratio IC50 [22]: 10.3
- Activity [23]: Active
- inhibition [24]: Active
- Activity [25]: Active
- Activity [26]: Active
- Activity [27]: Active
- Activity [28]: inactive
- IC50 [29]: > 10 µM
- Ratio IC50 [30]: 13.4
- Activity [31]: Active
